# Measured values from different studies.
# Protocols differ between the studies behind these lines.
# Target: Mitogen-activated protein kinase kinase kinase kinase 2 (MAP4K2, Homo sapiens, UniProt Q12851)
# Residues used in one study (Q12851 1-820): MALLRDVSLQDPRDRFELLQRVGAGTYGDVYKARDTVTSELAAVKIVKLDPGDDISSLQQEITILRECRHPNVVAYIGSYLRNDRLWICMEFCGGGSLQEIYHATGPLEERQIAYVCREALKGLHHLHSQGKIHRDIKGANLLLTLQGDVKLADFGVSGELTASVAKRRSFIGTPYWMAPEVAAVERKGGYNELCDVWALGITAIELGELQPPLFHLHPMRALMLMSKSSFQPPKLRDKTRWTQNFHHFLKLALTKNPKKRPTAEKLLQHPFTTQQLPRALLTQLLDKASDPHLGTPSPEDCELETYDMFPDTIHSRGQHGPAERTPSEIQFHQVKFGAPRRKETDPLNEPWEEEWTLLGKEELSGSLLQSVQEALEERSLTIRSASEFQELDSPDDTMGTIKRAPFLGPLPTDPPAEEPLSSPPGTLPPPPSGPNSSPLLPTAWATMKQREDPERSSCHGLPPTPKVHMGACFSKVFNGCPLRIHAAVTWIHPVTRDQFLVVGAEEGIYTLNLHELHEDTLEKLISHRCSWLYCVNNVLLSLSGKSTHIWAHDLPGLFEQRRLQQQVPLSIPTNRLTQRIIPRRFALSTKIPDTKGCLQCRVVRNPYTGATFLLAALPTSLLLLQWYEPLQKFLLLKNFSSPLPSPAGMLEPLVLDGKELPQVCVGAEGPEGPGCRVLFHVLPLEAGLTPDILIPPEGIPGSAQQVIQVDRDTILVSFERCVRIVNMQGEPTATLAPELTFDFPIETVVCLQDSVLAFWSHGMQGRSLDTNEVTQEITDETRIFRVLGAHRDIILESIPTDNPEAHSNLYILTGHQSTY
SMILES,assay,conditions,measurement,result
Cn1cncc1[C@@](O)(COc1ccc(C#N)cc1-c1ccc(OC(F)(F)F)cc1)c1ccc(C#N)cc1,"cell-free assay, competition with immobilised ligand",1 µM,remaining binding,100%
O=c1[nH]c2ccccc2n1C1CCN(Cc2ccc(-c3[nH]c4cc5ncnc5cc4nc3-c3ccccc3)cc2)CC1,cell-free assay,0.5 µM,remaining signal,105%
Nc1ncc(-c2nc(N3CCOCC3)nc(N3CCOCC3)n2)c(C(F)F)n1,"binding, competition with immobilised ligand",10 µM,remaining binding,78%
CC(C)(C)c1cc(C=C(C#N)C#N)cc(Br)c1O,"enzyme activity, inhibitor",0.5 µM,remaining activity,113%
N#CC1(c2ccccn2)CCN(Cc2cc(C(=O)O)c(=O)n3ccccc23)CC1,"cell-free assay, competition with immobilised ligand",1 µM,remaining binding,81%
COc1ncccc1-c1cnn2ccc(N3CCN(C(=O)OC(C)C)CC3)nc12,"binding, competition with immobilised ligand",1 µM,remaining binding,65%
COc1cc(Nc2ncc(F)c(Nc3ccc4c(n3)NC(=O)C(C)(C)O4)n2)cc(OC)c1OC,"binding, competition with immobilised ligand",10 µM,inhibition,85%
Cn1cc(-c2cc(F)cc(N3CCn4c(cc5c4CCCC5)C3=O)c2CO)cc(Nc2ccc(N3CCN(C4COC4)CC3)cn2)c1=O,"enzyme activity, inhibitor",0.1 µM,inhibition,2%
Cc1nn(C)cc1-c1nc2c(N3CCN(Cc4ccc(Cl)cc4)CC3)c(Cl)cnc2[nH]1,"binding, competition with immobilised ligand",1 µM,remaining binding,85%
